Only some compounds are listed: those with a hit (about 4.6% of all), similar ones and a draw of the others.
UCH37 inh: human UCH37 deubiquitinating enzyme inhibition; Q9Y5K5; purified proteasome/UCH37, Ub-AMC cleavage fluorescence; inhibition, % (no concentration beside the values); 330,000 tested, 0.33% active; AID 588478;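 active = mean inhibition over replicate wells above about 20%, limit read from the data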
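Material: Human UCH37 enzyme supplied as purified proteasome complex | Schedule: 30 min compound-proteasome preincubation then 25 min substrate reaction, room temperature | Detection: AMC fluorescence from Ub-AMC cleavage, excitation 355 nm, emission 460 nm | Benchmarks: Wells without proteasome as full block, compound-free enzyme plus substrate as uninhibited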
PfM18AAP inh-1: blocks P. falciparum M18 aspartyl aminopeptidase; AID 1822; inhibition, % at 7.35 µM; 290,000 tested, 1.2% active; recombinant PfM18AAP, H-Glu-NHMec fluorogenic cleavage;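 active = inhibition above the campaign mean inhibition over all tested compounds plus 3 SD, cut at about 28% in these data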
FAS-TE inh: FAS thioesterase (human) inhibition; recombinant FAS-TE, OMFH fluorogenic substrate, fluorescence endpoint; inhibition, % at 15 µM; 360,000 tested, 0.67% active;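 active = compounds whose normalised, plate-corrected inhibition of enzyme fluorescence in the single-dose primary screen is 50% or more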
ALR inh: blocks human ALR sulfhydryl oxidase activity | purified ALR, DTT oxidation, H2O2 HRP-luminol luminescence | P55789 | inhibition, % (no concentration beside the values) | 290,000 tested, 3.8% active;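 active = mean replicate inhibition above about 79%, with every replicate also reaching it, limit read from the data; inconclusive = only one of the two criteria met; inactive = mean below limit and not every replicate reaching it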
Target sequence (P55789 whole entry, looked up): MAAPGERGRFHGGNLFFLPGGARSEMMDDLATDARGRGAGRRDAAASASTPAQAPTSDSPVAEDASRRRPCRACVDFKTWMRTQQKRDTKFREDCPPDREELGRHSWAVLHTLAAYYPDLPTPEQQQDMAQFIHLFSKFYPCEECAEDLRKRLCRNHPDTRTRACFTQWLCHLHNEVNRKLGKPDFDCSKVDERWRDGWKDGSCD
HDAC3 inh: human HDAC3 inhibition; O15379; recombinant HDAC3, fluorogenic peptide/trypsin coupled, fluorescence; inhibition, % at 8.3 µM; 320,000 tested, 0.15% active; in the data active = inhibition above about 26%, passing the limit was not always enough; inconclusive = no clear call, values can overlap the other calls
Target sequence (O15379 whole entry, looked up): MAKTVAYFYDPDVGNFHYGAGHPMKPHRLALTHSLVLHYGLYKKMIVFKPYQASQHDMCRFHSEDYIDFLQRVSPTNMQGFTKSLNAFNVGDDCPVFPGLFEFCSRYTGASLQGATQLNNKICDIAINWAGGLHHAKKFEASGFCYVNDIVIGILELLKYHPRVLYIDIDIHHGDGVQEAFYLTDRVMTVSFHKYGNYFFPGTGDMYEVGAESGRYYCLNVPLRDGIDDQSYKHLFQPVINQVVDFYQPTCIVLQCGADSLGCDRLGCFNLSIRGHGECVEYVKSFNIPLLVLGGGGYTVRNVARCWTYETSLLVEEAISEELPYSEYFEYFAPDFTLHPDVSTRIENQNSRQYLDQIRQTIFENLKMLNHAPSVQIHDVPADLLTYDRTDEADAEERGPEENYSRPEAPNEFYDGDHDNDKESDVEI
Rtt109 HAT inh: C. albicans Rtt109 histone acetyltransferase inhibition | 330,000 tested, 0.16% active | Q5AAJ8 | purified Rtt109/Vps75, ThioGlo CoA-SH fluorescence, 4 h | inhibition, % at 34.9 µM;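 active = inhibition of at least 50% in every replicate; inconclusive = best replicate reaches 50% inhibition but some replicates fall short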
PfM18AAP inh-2: confirmation of Plasmodium falciparum M18 aspartyl aminopeptidase inhibitors; inhibition, % at 7.35 µM; recombinant PfM18AAP, H-Glu-NHMec fluorogenic cleavage; shares compounds with PfM18AAP inh-1; 2,400 tested, 28% active;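 active = mean inhibition over replicate wells above the hit cutoff set for the earlier primary screen, cut at about 29% in these data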
CTSL1 counter: counter-screen for PFM18AAP inhibitors: confirmation of human cathepsin L inhibitors; 2,400 tested, under 10 active; shares compounds with PfM18AAP inh-1; AID 2178; purified cathepsin L1, Z-Leu-Arg-MCA fluorescence; inhibition, % at 5.96 µM;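 active = average inhibition across replicates above the hit cutoff set in the earlier primary screen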
Numbers stand for hits; - = inactive; ? = inconclusive; . = no result given.

SMILES | UCH37 inh | PfM18AAP inh-1 | FAS-TE inh | ALR inh | HDAC3 inh | Rtt109 HAT inh | PfM18AAP inh-2 | CTSL1 counter
COc1ccc(NC(=O)CSc2ccc3c(c2)OCCO3)cc1S(N)(=O)=O | - | . | - | - | - | - | . | .
Cc1ccc(C2CC(=O)N3CN(c4ccc(Br)cc4)CSC3=C2C#N)o1 (stereo unspecified) | - | 37 | - | - | - | - | - | -
CCN1CCc2c(sc(NC(=S)NC(=O)c3ccccc3)c2C#N)C1 | - | 38 | - | - | - | - | - | -
O=C(CNC(=O)c1cccs1)NCC(=O)OCC(=O)c1ccc([N+](=O)[O-])cc1 | - | 46 | - | 96 | - | ? | - | -
O=C(Oc1ccc(C=NNC(=O)c2ccccc2O)cc1)c1ccccc1 | - | . | . | . | . | . | . | .
COc1cc(C=NNC(=O)c2c(C)nnn2-c2nonc2N)ccc1O | - | . | . | . | . | . | . | .
O=C(NC1CCCCCC1)c1ccc[nH]c1=S | - | 53 | - | 92 | - | - | - | -
O=C1C=C(NNC(=O)c2cccnc2)CC(c2ccco2)C1 (stereo unspecified) | - | 35 | - | . | - | - | - | -
COc1ccc(N(C(C)C(=O)NN=Cc2cccnc2)S(C)(=O)=O)cc1 (stereo unspecified) | - | . | . | . | . | . | . | .
O=C1CC(c2ccccc2)Oc2cc(O)cc(O)c21 (stereo unspecified) | - | . | - | - | - | - | . | .
CSc1ncccc1C(=O)NNc1cc(Cl)ccc1Cl | - | 33 | - | - | ? | - | - | -
CN1CCN(C(=S)c2ccc(Br)cc2)CC1 | - | 47 | - | . | - | - | - | -
CC1(C)OC(C)(C)/C(=C/Nc2ccc(O)cc2)C1=O | - | 42.8 | - | 99.1 | - | - | - | -
CC(CC(=O)Nc1ccc(N(C)C)cc1)=NNC(=O)c1ccc([N+](=O)[O-])cc1Cl | - | . | . | . | . | . | . | .
CC12CN3CCN(CC(C3)C1=NNC(=O)Nc1ccccc1)C2 | - | . | . | . | . | . | . | .
CCc1nnc(NC(=O)CSC(=S)N2CCOCC2)s1 | - | - | - | - | - | - | . | .
CCn1c(SCC(=O)c2ccc(O)c(O)c2)nnc1-c1ccccc1 | - | 41 | - | 98 | - | - | - | -
CCn1c(/C=C/c2ccc(O)c(O)c2)nc2ccccc2c1=O | - | 54 | - | 100 | - | - | 43 | -
O=C(Nn1cnnc1)c1cc(-c2cccc(Br)c2)nc2ccccc12 | - | 61 | - | - | - | - | 57 | -
COc1ccc(CC(=O)NN=C(C)CC(=O)Nc2cccc(F)c2)cc1 | - | . | . | . | . | . | . | .
O=C(Nn1cnnc1)c1ccc(F)c(S(=O)(=O)N2CCCCC2)c1 | - | 47 | - | - | - | - | 53 | -
O=C(NN1C(=O)CSC1=S)C(=O)NN1C(=O)CSC1=S | - | 41 | - | - | - | - | 52 | -
Nc1c(C(=O)Nc2ccc(Cl)cc2)sc2nc(N3CCOCC3)c3c(c12)CCCC3 | - | 42 | - | - | - | - | - | -
CC1=CC(=NOC(=O)/C=C/c2ccccc2)C(C)=CC1=O | - | . | . | . | . | . | . | .
CCC(CC)c1nnc(NC(=O)C2CC(=O)N(CCc3ccc(F)cc3)C2)s1 (stereo unspecified) | - | 34.7 | - | - | - | - | - | -
SMILES | UCH37 inh | PfM18AAP inh-1 | FAS-TE inh | ALR inh | HDAC3 inh | Rtt109 HAT inh | PfM18AAP inh-2 | CTSL1 counter
C[N+](C)(C)CC(=O)NN=Cc1c2ccccc2cc2ccccc12 | - | . | . | . | . | . | . | .
CCN(CC)C(=S)SCC(=O)c1ccccc1 | - | - | - | - | - | - | . | .
CN(C)C=NS(=O)(=O)c1ccc(Cl)c(Cl)c1 | - | . | . | . | . | . | . | .
O=C1NN(c2ccccc2)C(=O)/C1=C\c1coc2ccc(O)cc2c1=O | . | 36.6 | - | 99.3 | - | - | - | -
CC(O)[C@H]1CC[C@H]2[C@@H]3CC[C@H]4C[C@@H](O)CC[C@]4(C)[C@H]3C(=NO)C[C@]12C (stereo partly specified) | - | . | . | . | . | . | . | .
O=C1Nc2cc(C(=O)NCCCN3CCOCC3)ccc2S/C1=C/c1cccc(Cl)c1 | - | - | - | - | - | - | . | .
O=C(NN=Cc1cc(Br)c(O)c(Br)c1)C1CC1 | - | . | . | . | . | . | . | .
COc1ccc(C(=O)n2cnc(N)n2)cc1 | - | 33.6 | - | . | 70.7 | - | 53.8 | -
COc1ccc(Cl)cc1C=NNC(=O)c1c(-c2ccccc2)noc1C | - | . | . | . | . | . | . | .
Cc1ccc(C=NN2C(=O)C3C(C2=O)C2C=CC3C23CC3)o1 (stereo unspecified) | - | . | . | . | . | . | . | .
Oc1ccc(/C=N/n2cnn(Cc3ccccc3Cl)c2=S)c(O)c1 | . | 39 | - | - | - | - | - | -
Cc1cccc(NC(=S)NCc2ccco2)n1 | - | 38 | - | - | - | - | - | -
O=C1[C@@H]2Cc3c([nH]c4ccccc34)C(c3ccccc3)N2C(=O)CN1C1CCN(Cc2ccccc2)CC1 (stereo partly specified) | - | 41 | - | - | - | - | - | -
Cc1ccc2c(c1)-c1c(ssc1=S)C(C)(C)N2C(=O)c1ccco1 | - | 39.9 | - | - | - | - | - | -
O=C(NC1CC1)c1ccc2c(c1)N(Cc1ccccc1)CCS2 | - | - | - | - | - | - | . | .
O=c1[nH]cnc2[nH]ncc12 | - | 49 | - | - | - | - | - | -
CCC(c1nnc(SCC(=O)Nc2nnc(-c3ccccc3)o2)o1)N(C)C (stereo unspecified) | - | 69 | - | - | - | - | 35 | -
C/C(=N/Nc1nc(-c2ccccc2)cc(-c2ccc(F)cc2)n1)c1cccc(N)c1 | . | 36.0 | - | . | - | - | - | -
Cc1ccc(S(=O)(=O)Nc2nc3ccccc3nc2Nc2cccc(S(=O)(=O)N3CCCC3)c2)cc1 | - | - | - | . | . | - | . | .
COc1ccc(NC(=O)NNC(=O)c2ccc3ccccc3c2O)cc1OC | - | 39 | - | - | . | - | - | -
CCN1C(=O)/C(=C\c2nc3ccccc3c(=O)n2-c2ccccc2)c2ccccc21 | - | - | - | - | - | - | . | .
O=C(Nn1cnnc1)C(c1ccccc1)c1ccccc1 | - | 42.8 | - | . | - | - | - | -
COC(=O)c1scc(C#N)c1NN=C(C#N)S(=O)(=O)c1ccc(Cl)cc1 | - | . | . | . | . | . | . | .
CCOC(=O)c1c(C)n(-c2ccc(C)cc2)c2c(C(C(C)=O)C(=O)O)c(Br)c(O)c(O)c12 (stereo unspecified) | - | 65 | - | - | - | - | 37 | -
CN(C)C=Nc1cc(=O)n(Cc2ccccc2)c(=O)n1C | - | . | . | . | . | . | . | .
SMILES | UCH37 inh | PfM18AAP inh-1 | FAS-TE inh | ALR inh | HDAC3 inh | Rtt109 HAT inh | PfM18AAP inh-2 | CTSL1 counter
O=C1C2CC=C(Cl)CC2C(=O)N1c1ncn[nH]1 (stereo unspecified) | - | 52.9 | - | - | - | - | - | -
O=C(O)c1ccc(-c2nc(-c3ccccc3)c(-c3cccs3)[nH]2)cc1 | - | - | - | - | - | - | . | .
O=[N+]([O-])c1ccc(N/N=C/c2ccc(O)c(O)c2O)c(S(=O)(=O)N2CCOCC2)c1 | . | 37 | - | . | . | - | - | -
CC1=NNC(=O)C1CC(=O)N/N=C/c1ccc(C)o1 (stereo unspecified) | . | - | - | - | - | . | . | .
O=C(CSc1nc2ccccc2c(=O)n1-c1ccc(F)cc1)Nc1ccc(C(=O)O)cc1 | - | - | - | - | - | - | . | .
O=C(NNc1cc(Cl)cc(Cl)c1)c1cccs1 | - | 37 | - | - | - | - | 33 | -
CC(CC(=O)Nc1ccc2c(c1)OCCO2)=NNC(=O)C(=O)Nc1ccccc1C | - | . | . | . | . | . | . | .
S=C(N/N=C/c1ccccc1)N1CCOCC1 | . | 34 | - | - | - | - | - | 35
COc1cccc(-n2c(CCn3nc(C)c([N+](=O)[O-])c3C)n[nH]c2=S)c1 | - | 32 | - | 85 | - | - | - | -

Screening data from PubChem BioAssay.
